Activity calls are given as the source filed them. No cut-off for these calls is given here.

Series [1] has as its system Cancer cell lines. Nature of the series: Antitumor activity against human HCT116 cells xenografted in 48 hpf zebrafish embryo assessed as inhibition of cancer cell proliferation at 80 uM treated for 4 days. The series is classed as functional, cell-based. A digest of the protocol:
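HCT116 cells labelled with 2 μg/mL DiI were injected into the yolk sac of 48 hpf embryos. Embryos were held singly in E3 without methylene blue with compound (80 μM), 10 μM API-H7 as positive control or DMSO, at 31 °C for 96 h, 8 per group. Larvae were dissociated with collagenase/dispase for 2 h at 37 °C, fixed in paraformaldehyde, and fluorescent cells counted by microscopy. Two independent assays.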
(In general: A xenograft is tissue or cells of one species grown in another, often human tumour cells in immunodeficient mice.)

For series [2], the system named is HCT-116. Nature of the series: Cytotoxicity against human HCT116 cells at 1.25 to 20 uM after 96 hrs by MTT assay. Type of series: functional, cell-based. The procedure, abridged:
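HCT116 cells in DMEM with 10% FBS, seeded at 4 × 10^3 per well and left overnight at 37 °C. Treated in 1% FBS–DMEM for 96 h, then MTT for 3 h. Formazan dissolved in DMSO, absorbance read at 570 nm. DMSO vehicle control. Two independent assays, mean ± SD.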
Background: Tetrazolium dyes change colour on reduction, which living cells bring about.

Series [3] is filed under the species Danio rerio. Nature of the series: Teratogenic effect in zebrafish assessed as abnormal head at 160 uM after 72 hrs by microscopy. Type of series: organism-based. As to conditions: in vivo. A digest of the protocol:
(§1)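 Fertilized eggs were exposed from the eight-cell stage, 8 per well, at 31 °C for 72 h. Development, malformations and survival were then recorded by microscopy.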

For series [4], the species on record is Danio rerio. Nature of the series: Teratogenic effect in zebrafish assessed as skeletal deformities at 160 uM after 72 hrs by microscopy. The note with it: in vivo. The series is classed as organism-based. The procedure, abridged:
as §1

Series [5] concerns Danio rerio. Nature of the series: Teratogenic effect in zebrafish assessed as heart sac edema at 160 uM after 72 hrs by microscopy. The series is classed as organism-based. As to conditions: in vivo. The procedure, abridged: as §1
The species named for series [6] is Danio rerio. Nature of the series: Teratogenic effect in zebrafish assessed as abnormal heart at 160 uM after 72 hrs by microscopy. The series is classed as organism-based. The note with it: in vivo. A digest of the protocol: as §1
Series [7] deals with HCT-116. Nature of the series: Induction of apoptosis in human HCT116 cells assessed as PARP cleavage at 20 uM after 72 hrs by immunoblotting. Type of series: functional, cell-based. A digest of the protocol: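 HCT116 cells were treated with 20 μM compound for 72 h and lysed in ice-cold buffer with PMSF and protease inhibitors. Protein in the cleared supernatant was measured by BCA, and PARP cleavage was detected by western blot with actin as reference.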

Series [8] is filed under the species Danio rerio. Nature of the series: Teratogenic effect in zebrafish assessed as slow heartbeat at 160 uM after 72 hrs by microscopy. Type of series: organism-based. As to conditions: in vivo. A digest of the protocol: as §1
Series [9] can be described thus: Drug metabolism assessed as zebrafish intestinal beta-glucosidase-mediated formation of quercetin after 2.5 hrs by resorufin-beta-D-glucopyranoside-based fluorescence assay. The series is classed as ADME, Danio rerio. The procedure, abridged:
(§2)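 Larvae at 7 dpf (24 per well) were incubated in E3 without methylene blue with Res-β-Glc probe at 400 μM, with or without 80 μM compound, for 2.5 h at 31 °C, then washed. Larvae showing reduced fluorescence against probe-alone larvae were counted by microscopy (n = 3, SD). Lysates were also read at ex 570/em 610 nm.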

The species entered for series [10] is Danio rerio. Nature of the series: Teratogenic effect in zebrafish assessed as developmental toxicity at 40 to 80 uM after 72 hrs by microscopy. The series is classed as organism-based. The note with it: in vivo. The procedure, abridged:
as §1

The subject of series [11] is beta-glucosidase. Nature of the series: (§3) Drug metabolism assessed as zebrafish intestinal beta-glucosidase-mediated deglycosylation of compound at 80 uM after 2.5 hrs by resorufin-beta-D-glucopyranoside-based fluorescence assay. Type of series: ADME, Danio rerio. The note with it: zebrafish intestinal beta-glucosidase, probe resorufin-beta-D-glucopyranoside, read-out: Drug metabolism. The procedure, abridged:
as §2

Series [12] deals with Cancer cell lines. Nature of the series: Antitumor activity against human HCT116 cells xenografted in 48 hpf zebrafish embryo assessed as inhibition of cancer cell proliferation compound treated for 4 days. Type of series: functional, cell-based.
Series [13] can be described thus: Drug metabolism assessed as zebrafish intestinal beta-glucosidase-mediated formation of quercetin at 80 uM after 2.5 hrs by resorufin-beta-D-glucopyranoside-based fluorescence assay. Type of series: ADME, Danio rerio. A digest of the protocol:
as §2

For series [14], the species on record is Danio rerio. Nature of the series: Teratogenic effect in zebrafish assessed as abnormal development of yolk sac at 160 uM after 72 hrs by microscopy. The series is classed as toxicity, organism-based. As to conditions: in vivo. The procedure, abridged: as §1
Series [15] is filed under the species Danio rerio. Nature of the series: Teratogenic effect in zebrafish assessed as delayed hatching at 160 uM after 72 hrs by microscopy. The series is classed as organism-based. The note with it: in vivo. A digest of the protocol: as §1
The nature of series [16]: as §3. As to conditions: 2.5 h, 80 µM. Type of series: ADME, Danio rerio. A digest of the protocol:
as §2

Regarding `C[C@@H]1O[C@@H](Oc2c(-c3ccc(O)c(O)c3)oc3cc(O)cc(O)c3c2=O)[C@H](O)[C@H](O)[C@H]1O`, the result in series [1] was inactive. The result in [2] was Active.

In the case of `O=c1c(O[C@@H]2O[C@H](CO)[C@H](O)[C@H](O)[C@H]2O)c(-c2ccc(O)c(O)c2)oc2cc(O)cc(O)c12`, the outcome in [1] was inactive. In addition, in series [2], the outcome was Active.

For the molecule `O=c1c(O[C@@H]2O[C@H](CO)[C@@H](O)[C@H](O)[C@H]2O)c(-c2ccc(O)c(O)c2)oc2cc(O)cc(O)c12` [ISOQUERCETIN], the Activity result in [3], in [4], in series [5], in series [6], in series [8] and in series [10] was “Non-toxic” in each case. The Activity result is “Dose-dependent effect” in series [12], “Non-toxic” in series [14] and “Non-toxic” in [15]. In addition, the result in series [7], in [1] and in series [2] was Active. Besides, the Drug metabolism entry in series [9] was “Dose-dependent effect”; in [13] it was “metabolite_detected”. Besides, the metabolised at 2.5 h, 80 µM in series [11] came out at 57%.

Take `O=c1c(O)c(-c2ccc(O)c(O)c2)oc2cc(O)cc(O)c12` [QUERCETIN]: the Activity result in [3], in series [4], in series [5], in [6], in series [8] and in [10] was “Non-toxic” each time. The Activity result in [14] and in series [15] was “Non-toxic” in each case. For the same molecule, the outcome in [7], in [1] and in series [2] was Active. In series [16], the Drug metabolism entry is “metabolite_notdetected”.

`O=c1c(O)c(-c2ccc(O[C@@H]3O[C@H](CO)[C@@H](O)[C@H](O)[C@H]3O)c(O)c2)oc2cc(O)cc(O)c12` [SPIRAEOSIDE]: the Activity in series [3] was 31.25%; in [4], 31.25%; in [5], 31.25%; in series [6], 31.25%; in series [8], 31.25%; in [10], “Non-toxic”. Also, the Activity in [14] and in [15] was 31.25% each time. The result in [7] and in series [2] was Active. Besides, the metabolised at 2.5 h, 80 µM in [11] was determined as 45%. The outcome in [1] was inactive.
